The nature of series [1]: Half-life in human serum. It is filed as ADME, cell-free.
Series [2] addresses Survival motor neuron protein (Homo sapiens) (UniProt Q16637). The experiment in a line: Activation of SMN expressed in HEK293 cells assessed as rate of induction by SMN2-promotor driven luciferase reporter gene assay relative to basal level. It counts as cell-based. Set-up: concentration or dose not given beside the values. In outline:
(§1)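 HEK-293 cells stably carrying the SMN2 reporter construct, kept in DMEM with 10% FCS, glutamax, pyruvate, pen/strep and 200 µg/mL hygromycin, and assayed without hygromycin. 2,000 cells/well were plated and adhered overnight at 37 °C, 5% CO2. Compounds were added as a 7-point titration, 50 µM to 25 nM final, in 0.46% DMSO, for 30–36 h. OneGlo luminescence was normalized to 4.5 mM sodium butyrate (100%) and DMSO (0%).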
Background: A reporter such as luciferase makes a cellular process visible.

Series [3] has as its system Caco-2. The experiment in a line: Apparent permeability from apical side to basolateral side of human Caco2 cells at 10 uM. It counts as ADME, cell-based. The settings on record: caco-2, 10 µM. For orientation: Passage across Caco-2 layers is used to estimate intestinal permeability.
The target in series [4] is Survival motor neuron protein (Homo sapiens) (UniProt Q16637). The experiment in a line: Activation of SMN expressed in HEK293 cells assessed as concentration required to reach 50% of maximum luciferase signal by SMN2-promotor driven luciferase reporter gene assay. It counts as cell-based. In outline:
as §1

In series [5] the test system is Caco-2. The experiment in a line: Apparent permeability from basolateral side to apical side of human Caco2 cells at 10 uM. It is filed as ADME, cell-based. The note with it: caco-2, 10 µM.
The target of series [6] is T1, Luciferin 4-monooxygenase (Luciola lateralis, UniProt Q01158).
T1 sequence (Q01158 whole entry): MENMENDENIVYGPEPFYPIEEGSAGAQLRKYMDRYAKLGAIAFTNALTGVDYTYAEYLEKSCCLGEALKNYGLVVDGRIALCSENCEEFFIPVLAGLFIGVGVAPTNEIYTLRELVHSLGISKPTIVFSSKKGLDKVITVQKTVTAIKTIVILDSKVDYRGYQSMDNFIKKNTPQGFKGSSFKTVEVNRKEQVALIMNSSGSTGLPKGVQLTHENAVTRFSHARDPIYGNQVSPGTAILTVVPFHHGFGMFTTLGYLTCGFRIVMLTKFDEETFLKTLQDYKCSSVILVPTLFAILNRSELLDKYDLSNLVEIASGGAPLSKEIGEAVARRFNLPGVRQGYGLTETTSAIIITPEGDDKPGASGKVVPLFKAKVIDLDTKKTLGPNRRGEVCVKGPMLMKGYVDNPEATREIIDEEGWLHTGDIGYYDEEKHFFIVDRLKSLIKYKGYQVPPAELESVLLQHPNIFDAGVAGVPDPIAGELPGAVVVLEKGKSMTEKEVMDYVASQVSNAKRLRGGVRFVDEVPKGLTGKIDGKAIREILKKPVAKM
The experiment in a line: Inhibition of fire fly luciferase. Set-up: species or system Aquatica lateralis. The settings on record: read-out: IC50.

For another series, the system named is Liver. The experiment in a line: Half-life in mouse liver microsome at 1 uM. It is filed as ADME. The note with it: microsomes. On the technique in general: Microsomes from liver hold many membrane-bound enzymes, among them those of drug oxidation.
Series [7] deals with Survival motor neuron protein (Homo sapiens) (UniProt Q16637). The experiment in a line: Activation of SMN in human fibroblast cells obtained from type 1 SMA patients assessed as increase in SMN protein level by quantitative Western blot method. It counts as cell-based. In outline: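 Type I SMA patient fibroblasts (3813 line) were seeded at 8,000 cells/cm2 24 h before dosing, with medium and compound renewed every 24 h for 72 h. Lysates (10 µg protein/lane) were immunoblotted for SMN (4f11 antibody) and α-tubulin. Band intensity was normalized to tubulin and expressed as fold over the DMSO control.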
Chain of Survival motor neuron protein (Homo sapiens) (Q16637 whole entry): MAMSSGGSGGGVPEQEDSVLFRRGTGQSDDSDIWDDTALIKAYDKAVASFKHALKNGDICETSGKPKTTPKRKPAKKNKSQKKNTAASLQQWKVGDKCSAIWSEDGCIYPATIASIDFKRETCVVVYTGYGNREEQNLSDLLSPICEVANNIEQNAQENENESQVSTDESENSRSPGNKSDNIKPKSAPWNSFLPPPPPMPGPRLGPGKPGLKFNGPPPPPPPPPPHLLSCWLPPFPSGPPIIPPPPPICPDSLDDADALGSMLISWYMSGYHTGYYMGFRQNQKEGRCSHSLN

For series [8] the target is unchanged. The experiment in a line: Activation of SMN expressed in HEK293 cells by SMN2-promotor driven luciferase reporter gene assay. It is filed as cell-based. The gist of the method:
as §1

13 molecules from ChEMBL document CHEMBL1821687, “Discovery, synthesis, and biological evaluation of novel SMN protein modulators” (J Med Chem, 2011) can be followed below.

Active and inactive are the calls of the source. The calls are words filed in the database; no cut-off is given here. Some results are limits rather than exact numbers.

As a reminder, the half-life is the time in which the quantity being followed falls by half. Molecule `O=C([O-])CCCc1ccccc1.[Na+]` [SODIUM PHENYLBUTYRATE] had a half-life in [1] of 90 min.

The Papp is a coefficient for how fast a substance crosses the barrier. What is called IC50 is the midpoint of a concentration-inhibition curve. Consider `NC(=O)C1CCN(c2nnc(-c3ccc4c(c3)OCCCO4)s2)CC1`, for which the Activity in [2] was determined as 257%; in [4], 0.122 µM. In addition, the values for the Papp with Caco-2 [3] and in the series on Caco-2 [5] were 21.2 ×10⁻⁶ cm/s and 51.2 ×10⁻⁶ cm/s, respectively. In addition, the IC50 in series [6] was determined as 3.2 µM. Further, in the series on Liver, the t1/2 is over 60 min.

For the molecule `COc1nc(-c2ccccc2)nnc1-c1ccccc1`, the Activity result in [7] is “Dose-dependent effect”. Also, in series [8], the outcome was Active.

Regarding `O=C(O)C1CCN(c2nc(-c3ccc(Br)cc3)cs2)CC1`, the Activity is 554% in [2] and 4.87 µM in [4]. In addition, the figures for the Papp in the series with Caco-2 [3] and in the series on Caco-2 [5] were 32.6 ×10⁻⁶ cm/s and 12 ×10⁻⁶ cm/s, respectively. Also, the IC50 in series [6] turned out to be 1.6 µM.

On to `O=C(Nc1ccccc1)C1CCN(c2ncc(-c3ccc4c(c3)OCCCO4)s2)CC1`, for which the Activity in series [2] turned out to be 353%; in series [4], 0.049 µM. For the same molecule, the IC50 in series [6] turned out to be 4 µM. Further, the t1/2 in the series on Liver is under 15 min.

Regarding `CSc1ccc(-c2cnc(N3CCC(C(N)=O)CC3)s2)cc1`, the results for the Activity in series [2] and in [4] were 576% and 0.031 µM, respectively. For the same molecule, the Papp in the series on Caco-2 [3] was determined as 1.6 ×10⁻⁶ cm/s; in the series on Caco-2 [5] it was 0.2 ×10⁻⁶ cm/s. Further, the IC50 in series [6] worked out at 40 µM. In the series on Liver, this molecule registered a t1/2 of 2 min.

Consider `Cc1ccc(-c2cnc(N3CCC(C(N)=O)CC3)s2)cc1`, for which the Activity was found to be 609% in [2] and 0.077 µM in series [4]. The IC50 in [6] came out at 6.4 µM. Moreover, the t1/2 in the series with Liver was 7 min.

`NC(=O)C1CCN(c2nccc(-c3ccc(Br)cc3)n2)CC1`: the Activity in series [2] worked out at 387%; in [4], 0.387 µM.

As to `CC(C)(C)c1ccc(-c2csc(N3CCC(C(N)=O)CC3)n2)cc1`, the Activity turned out to be 243% in [2] and 3.87 µM in series [4].

Molecule `CCCC(=O)[O-].[Na+]` [SODIUM BUTYRATE] displayed a half-life in series [1] of 6 min.

`CN(C)c1cccc(-c2ncc(F)c(N3CCC(C(N)=O)CC3)n2)c1`: the Activity in series [2] was determined as 141%; in series [4], 3.07 µM.

As to `NC(=O)C1CCN(c2nc(-c3ccc4c(c3)OCCO4)cs2)CC1`, the figures for the Activity in [2] and in series [4] were 459% and 0.77 µM, respectively.

On to `CC(C)Oc1cccc(-c2ccnc(N3CCC(C(N)=O)CC3)n2)c1`, for which the Activity was 298% in series [2] and 0.154 µM in series [4]. Further, the figures for the Papp with Caco-2 [3] and with Caco-2 [5] were 40.1 ×10⁻⁶ cm/s and 17.3 ×10⁻⁶ cm/s, respectively. Moreover, the IC50 in series [6] was found to be 10 µM. In the series with Liver, this molecule gave a t1/2 of 18 min.
